Test results reported in ChEMBL document CHEMBL1177781, “Synthesis and SAR of potent inhibitors of the Hepatitis C virus NS3/4A protease: exploration of P2 quinazoline substituents” (Bioorg Med Chem Lett, 2010).

System: not listed separately
Test: Oral bioavailability in Sprague-Dawley rat at 10 mg/kg
Type: ADME, organism-based
Conditions: in vivo
Procedure, shortened: (§1)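 Male Sprague–Dawley rats (n = 2 per route) received a single intravenous dose (2 mg base-equiv/kg) or an oral dose. Mean plasma levels were followed to derive Cl, Vdss, AUC, Cmax, Tmax, T1/2 and F. Liver-to-plasma ratio was determined at 6 h.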

| SMILES | bioavailability [%] |
| --- | --- |
| COc1ccc2c(O[C@@H]3C[C@H]4C(=O)N[C@]5(C(=O)NS(=O)(=O)C6CC6)C[C@H]5/C=C\CCCCN(C)C(=O)[C@@H]4C3)nc(-c3ccccc3)nc2c1C | 40 |
| COc1ccc2c(O[C@@H]3C[C@H]4C(=O)N[C@]5(C(=O)NS(=O)(=O)C6CC6)C[C@H]5/C=C\CCCCN(C)C(=O)N4C3)nc(-c3ccccc3)nc2c1C | 73 |
| COc1ccc2c(O[C@@H]3C[C@H]4C(=O)N[C@]5(C(=O)NS(=O)(=O)C6CC6)C[C@H]5/C=C\CCCCCNC(=O)N4C3)nc(-c3ccc(F)cc3)nc2c1C | 38 |

System: not listed separately
Test: Tmax in Sprague-Dawley rat at 10 mg/kg, po
Type: ADME, organism-based
Parameters: dose 10 mg/kg, route oral
Conditions: in vivo
Procedure, shortened: as §1

| SMILES | Tmax [h] |
| --- | --- |
| COc1ccc2c(O[C@@H]3C[C@H]4C(=O)N[C@]5(C(=O)NS(=O)(=O)C6CC6)C[C@H]5/C=C\CCCCN(C)C(=O)[C@@H]4C3)nc(-c3ccccc3)nc2c1C | 2 |
| COc1ccc2c(O[C@@H]3C[C@H]4C(=O)N[C@]5(C(=O)NS(=O)(=O)C6CC6)C[C@H]5/C=C\CCCCN(C)C(=O)N4C3)nc(-c3ccccc3)nc2c1C | 5 |
| COc1ccc2c(O[C@@H]3C[C@H]4C(=O)N[C@]5(C(=O)NS(=O)(=O)C6CC6)C[C@H]5/C=C\CCCCN(C)C(=O)N4C3)nc(-c3ccc(F)cc3)nc2c1C | 5 |
| COc1ccc2c(O[C@@H]3C[C@H]4C(=O)N[C@]5(C(=O)NS(=O)(=O)C6CC6)C[C@H]5/C=C\CCCCCNC(=O)N4C3)nc(-c3ccc(F)cc3)nc2c1C | 2 |

System: not listed separately
Test: Half life in Sprague-Dawley rat at 10 mg/kg, po
Type: ADME, organism-based
Parameters: dose 10 mg/kg, route oral
Conditions: in vivo
Procedure, shortened: as §1

| SMILES | half-life [h] |
| --- | --- |
| COc1ccc2c(O[C@@H]3C[C@H]4C(=O)N[C@]5(C(=O)NS(=O)(=O)C6CC6)C[C@H]5/C=C\CCCCN(C)C(=O)[C@@H]4C3)nc(-c3ccccc3)nc2c1C | 3.8 |

System: not listed separately
Test: Ratio of drug level in liver to plasma in Sprague-Dawley rat at 2 mg/kg, iv after 6 hrs
Type: ADME, organism-based
Parameters: dose 2 mg/kg, route intravenous
Conditions: not given
Procedure, shortened: as §1

| SMILES | Kp at 6 h |
| --- | --- |
| COc1ccc2c(O[C@@H]3C[C@H]4C(=O)N[C@]5(C(=O)NS(=O)(=O)C6CC6)C[C@H]5/C=C\CCCCN(C)C(=O)N4C3)nc(-c3ccccc3)nc2c1C | 38 |
| COc1ccc2c(O[C@@H]3C[C@H]4C(=O)N[C@]5(C(=O)NS(=O)(=O)C6CC6)C[C@H]5/C=C\CCCCCNC(=O)N4C3)nc(-c3ccc(F)cc3)nc2c1C | 2.5 |

System: not listed separately
Test: (§2) Clearance in Sprague-Dawley rat at 2 mg/kg, iv
Type: ADME, organism-based
Parameters: dose 2 mg/kg, route intravenous
Conditions: Sprague-Dawley, in vivo
Procedure, shortened: as §1

| SMILES | clearance [mL/min/kg] |
| --- | --- |
| COc1ccc2c(O[C@@H]3C[C@H]4C(=O)N[C@]5(C(=O)NS(=O)(=O)C6CC6)C[C@H]5/C=C\CCCCN(C)C(=O)[C@@H]4C3)nc(-c3ccccc3)nc2c1C | 16.7 |
| COc1ccc2c(O[C@@H]3C[C@H]4C(=O)N[C@]5(C(=O)NS(=O)(=O)C6CC6)C[C@H]5/C=C\CCCCN(C)C(=O)N4C3)nc(-c3ccc(F)cc3)nc2c1C | 9.33 |
| COc1ccc2c(O[C@@H]3C[C@H]4C(=O)N[C@]5(C(=O)NS(=O)(=O)C6CC6)C[C@H]5/C=C\CCCCCNC(=O)N4C3)nc(-c3ccc(F)cc3)nc2c1C | 26.7 |

System: Rattus norvegicus
Test: as §2
Type: ADME, organism-based
Parameters: dose 2 mg/kg, route intravenous
Conditions: in vivo
Procedure, shortened: as §1

| SMILES | CL [mL/min/kg] |
| --- | --- |
| COc1ccc2c(O[C@@H]3C[C@H]4C(=O)N[C@]5(C(=O)NS(=O)(=O)C6CC6)C[C@H]5/C=C\CCCCN(C)C(=O)N4C3)nc(-c3ccccc3)nc2c1C | 11.5 |

System: Rattus norvegicus
Test: AUC in Sprague-Dawley rat at 2 mg/kg, iv
Type: ADME, organism-based, Plasma
Parameters: dose 2 mg/kg, route intravenous
Conditions: in vivo
Procedure, shortened: as §1

| SMILES | AUC [µM·h] |
| --- | --- |
| COc1ccc2c(O[C@@H]3C[C@H]4C(=O)N[C@]5(C(=O)NS(=O)(=O)C6CC6)C[C@H]5/C=C\CCCCN(C)C(=O)N4C3)nc(-c3ccccc3)nc2c1C | 8.4 |

System: Liver microsomes
Test: Intrinsic clearance in human liver microsomes
Type: ADME, Microsome
Conditions: not given
Procedure, shortened: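 Metabolic stability in human liver microsomes was expressed as intrinsic clearance (Cl_int, µL/min/mg).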

| SMILES | CL [µL/min] |
| --- | --- |
| COc1ccc2c(O[C@@H]3C[C@H]4C(=O)N[C@]5(C(=O)NS(=O)(=O)C6CC6)C[C@H]5/C=C\CCCCN(C)C(=O)[C@@H]4C3)nc(-c3ccccc3)nc2c1C | < 6 |
| COc1ccc2c(O[C@@H]3C[C@H]4C(=O)N[C@]5(C(=O)NS(=O)(=O)C6CC6)C[C@H]5/C=C\CCCCN(C)C(=O)N4C3)nc(-c3ccccc3)nc2c1C | 17 |
| COc1ccc2c(O[C@@H]3C[C@H]4C(=O)N[C@]5(C(=O)NS(=O)(=O)C6CC6)C[C@H]5/C=C\CCCCN(C)C(=O)N4C3)nc(-c3ccc(F)cc3)nc2c1C | < 6 |
| COc1ccc2c(O[C@@H]3C[C@H]4C(=O)N[C@]5(C(=O)NS(=O)(=O)C6CC6)C[C@H]5/C=C\CCCCCNC(=O)N4C3)nc(-c3ccc(F)cc3)nc2c1C | 20 |

System: not listed separately
Test: Cmax in Sprague-Dawley rat at 10 mg/kg, po
Type: ADME, organism-based
Parameters: dose 10 mg/kg, route oral
Conditions: in vivo
Procedure, shortened: as §1

| SMILES | Cmax [nM] |
| --- | --- |
| COc1ccc2c(O[C@@H]3C[C@H]4C(=O)N[C@]5(C(=O)NS(=O)(=O)C6CC6)C[C@H]5/C=C\CCCCN(C)C(=O)[C@@H]4C3)nc(-c3ccccc3)nc2c1C | 660 |
| COc1ccc2c(O[C@@H]3C[C@H]4C(=O)N[C@]5(C(=O)NS(=O)(=O)C6CC6)C[C@H]5/C=C\CCCCN(C)C(=O)N4C3)nc(-c3ccccc3)nc2c1C | 3400 |
| COc1ccc2c(O[C@@H]3C[C@H]4C(=O)N[C@]5(C(=O)NS(=O)(=O)C6CC6)C[C@H]5/C=C\CCCCN(C)C(=O)N4C3)nc(-c3ccc(F)cc3)nc2c1C | 2600 |
| COc1ccc2c(O[C@@H]3C[C@H]4C(=O)N[C@]5(C(=O)NS(=O)(=O)C6CC6)C[C@H]5/C=C\CCCCCNC(=O)N4C3)nc(-c3ccc(F)cc3)nc2c1C | 390 |

System: not listed separately
Test: AUC in Sprague-Dawley rat at 10 mg/kg, po
Type: ADME, organism-based
Parameters: dose 10 mg/kg, route oral
Conditions: plasma
Procedure, shortened: as §1

| SMILES | AUC [µM·h] |
| --- | --- |
| COc1ccc2c(O[C@@H]3C[C@H]4C(=O)N[C@]5(C(=O)NS(=O)(=O)C6CC6)C[C@H]5/C=C\CCCCN(C)C(=O)[C@@H]4C3)nc(-c3ccccc3)nc2c1C | 3.3 |
| COc1ccc2c(O[C@@H]3C[C@H]4C(=O)N[C@]5(C(=O)NS(=O)(=O)C6CC6)C[C@H]5/C=C\CCCCN(C)C(=O)N4C3)nc(-c3ccccc3)nc2c1C | 15 |
| COc1ccc2c(O[C@@H]3C[C@H]4C(=O)N[C@]5(C(=O)NS(=O)(=O)C6CC6)C[C@H]5/C=C\CCCCN(C)C(=O)N4C3)nc(-c3ccc(F)cc3)nc2c1C | 11 |
| COc1ccc2c(O[C@@H]3C[C@H]4C(=O)N[C@]5(C(=O)NS(=O)(=O)C6CC6)C[C@H]5/C=C\CCCCCNC(=O)N4C3)nc(-c3ccc(F)cc3)nc2c1C | 1.7 |

System: not listed separately
Test: Apparent permeability across human Caco-2 cells
Type: ADME, cell-based
Conditions: not given

| SMILES | Papp [×10⁻⁶ cm/s] |
| --- | --- |
| COc1ccc2c(O[C@@H]3C[C@H]4C(=O)N[C@]5(C(=O)NS(=O)(=O)C6CC6)C[C@H]5/C=C\CCCCN(C)C(=O)[C@@H]4C3)nc(-c3ccccc3)nc2c1C | 13 |
| COc1ccc2c(O[C@@H]3C[C@H]4C(=O)N[C@]5(C(=O)NS(=O)(=O)C6CC6)C[C@H]5/C=C\CCCCN(C)C(=O)N4C3)nc(-c3ccccc3)nc2c1C | 26 |
| COc1ccc2c(O[C@@H]3C[C@H]4C(=O)N[C@]5(C(=O)NS(=O)(=O)C6CC6)C[C@H]5/C=C\CCCCN(C)C(=O)N4C3)nc(-c3ccc(F)cc3)nc2c1C | 32 |
| COc1ccc2c(O[C@@H]3C[C@H]4C(=O)N[C@]5(C(=O)NS(=O)(=O)C6CC6)C[C@H]5/C=C\CCCCCNC(=O)N4C3)nc(-c3ccc(F)cc3)nc2c1C | 32 |

Target: not listed separately
Test: Inhibition of HCV 1a NS3/4A protease
Parameters: species or system Hepatitis C virus subtype 1a
Conditions: not given
Procedure, shortened: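 Enzyme inhibition was determined as Ki against recombinant full-length NS3 enzyme, following a literature procedure, in an external laboratory.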

| SMILES | Ki [nM] |
| --- | --- |
| COc1ccc2c(O[C@@H]3C[C@H]4C(=O)N[C@]5(C(=O)NS(=O)(=O)C6CC6)C[C@H]5/C=C\CCCCN(C)C(=O)[C@@H]4C3)nc(-c3ccccc3)nc2c1C | 0.1 |
| COc1ccc2c(O[C@@H]3C[C@H]4C(=O)N[C@]5(C(=O)NS(=O)(=O)C6CC6)C[C@H]5/C=C\CCCCN(C)C(=O)N4C3)nc(-c3ccccc3)nc2c1C | 0.2 |
| COc1ccc2c(O[C@@H]3C[C@H]4C(=O)N[C@]5(C(=O)NS(=O)(=O)C6CC6)C[C@H]5/C=C\CCCCN(C)C(=O)N4C3)nc(-c3ccc(F)cc3)nc2c1C | 0.3 |
| COc1ccc2c(O[C@@H]3C[C@H]4C(=O)N[C@]5(C(=O)NS(=O)(=O)C6CC6)C[C@H]5/C=C\CCCCCNC(=O)N4C3)nc(-c3ccc(F)cc3)nc2c1C | 0.2 |

System: not listed separately
Test: Ratio of drug level in liver to plasma in Sprague-Dawley rat at 10 mg/kg, po after 6 hrs
Type: ADME, organism-based
Parameters: dose 10 mg/kg, route oral
Conditions: not given
Procedure, shortened: as §1

| SMILES | Kp at 6 h |
| --- | --- |
| COc1ccc2c(O[C@@H]3C[C@H]4C(=O)N[C@]5(C(=O)NS(=O)(=O)C6CC6)C[C@H]5/C=C\CCCCN(C)C(=O)N4C3)nc(-c3ccccc3)nc2c1C | 32 |
| COc1ccc2c(O[C@@H]3C[C@H]4C(=O)N[C@]5(C(=O)NS(=O)(=O)C6CC6)C[C@H]5/C=C\CCCCN(C)C(=O)N4C3)nc(-c3ccc(F)cc3)nc2c1C | 42 |
| COc1ccc2c(O[C@@H]3C[C@H]4C(=O)N[C@]5(C(=O)NS(=O)(=O)C6CC6)C[C@H]5/C=C\CCCCCNC(=O)N4C3)nc(-c3ccc(F)cc3)nc2c1C | 100 |

System: Hepatitis C virus
Test: Antiviral activity against HCV1b infected in human Huh7 cells assessed as inhibition viral subgenomic replication
Type: functional, organism-based, Hepacivirus hominis
Conditions: genotype 1b, Huh-7
Procedure, shortened: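 Cell-based EC50 was measured in Huh7 cells carrying the subgenomic bicistronic HCV replicon clone ET, with a luciferase read-out.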

| SMILES | EC50 [nM] |
| --- | --- |
| COc1ccc2c(O[C@@H]3C[C@H]4C(=O)N[C@]5(C(=O)NS(=O)(=O)C6CC6)C[C@H]5/C=C\CCCCN(C)C(=O)[C@@H]4C3)nc(-c3ccccc3)nc2c1C | 5 |
| COc1ccc2c(O[C@@H]3C[C@H]4C(=O)N[C@]5(C(=O)NS(=O)(=O)C6CC6)C[C@H]5/C=C\CCCCN(C)C(=O)N4C3)nc(-c3ccccc3)nc2c1C | 11 |
| COc1ccc2c(O[C@@H]3C[C@H]4C(=O)N[C@]5(C(=O)NS(=O)(=O)C6CC6)C[C@H]5/C=C\CCCCN(C)C(=O)N4C3)nc(-c3ccc(F)cc3)nc2c1C | 16 |
| COc1ccc2c(O[C@@H]3C[C@H]4C(=O)N[C@]5(C(=O)NS(=O)(=O)C6CC6)C[C@H]5/C=C\CCCCCNC(=O)N4C3)nc(-c3ccc(F)cc3)nc2c1C | 16 |
